Reference: ChEMBL document CHEMBL1765063, “Synthesis and anti-melanogenic activity of hydroxyphenyl benzyl ether analogues” (Bioorg Med Chem, 2011)

Key:
Tyrosinase = biological target: T1, Tyrosinase (Mus musculus, UniProt P11344); test: Inhibition of tyrosinase activity in alpha-MSH-stimulated mouse B16 cells using L-tyrosine as substrate; format: cell-based
T1 sequence (P11344 whole entry): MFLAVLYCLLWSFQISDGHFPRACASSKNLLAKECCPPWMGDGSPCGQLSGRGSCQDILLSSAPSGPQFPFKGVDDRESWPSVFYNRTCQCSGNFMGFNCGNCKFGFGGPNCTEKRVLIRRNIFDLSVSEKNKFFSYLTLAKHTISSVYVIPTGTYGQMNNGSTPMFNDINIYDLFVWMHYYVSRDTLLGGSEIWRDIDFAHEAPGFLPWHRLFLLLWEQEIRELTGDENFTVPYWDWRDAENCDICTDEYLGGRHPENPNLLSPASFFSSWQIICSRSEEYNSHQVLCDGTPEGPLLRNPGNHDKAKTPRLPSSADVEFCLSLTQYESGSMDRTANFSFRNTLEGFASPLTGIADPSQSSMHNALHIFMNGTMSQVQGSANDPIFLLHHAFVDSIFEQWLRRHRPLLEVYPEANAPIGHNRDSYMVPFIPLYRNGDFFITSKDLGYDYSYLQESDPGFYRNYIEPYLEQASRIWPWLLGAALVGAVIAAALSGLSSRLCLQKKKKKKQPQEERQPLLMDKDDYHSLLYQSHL
In short: (§1)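 Enzyme source: B16 cells stimulated 48 h with 10 nM α-MSH, sonicated on ice and centrifuged. Supernatant dialysed against 50 mM sodium phosphate, pH 6.8. Compound preincubated with the cell-free enzyme, then 5 mM L-tyrosine added as substrate. One unit converts 1 nmol L-tyrosine per min.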

B16 [1] = test: Inhibition of alpha-MSH-induced melanin synthesis in mouse B16 cells grown in a 5% CO2-95% air atmosphere at 10 uM after 3 days; format: functional; conditions: B16, 72 h
In short: (§2)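 Mouse B16 melanoma cells seeded at 2.5×10^3 per well in DMEM with 10% FBS and grown 1 day at 37 °C. α-MSH was added together with compound at various concentrations, then cells were incubated 3 days at 37 °C. Absorbance at 405 nm was read against a synthetic melanin standard curve (melanin dissolved in 0.85 N KOH). IC50 is the mean of triplicate determinations.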

[2] = tested on: Radical scavenging activity; test: Antioxidant activity assessed as DPPH free radical scavenging activity at 100 uM after 30 mins; format: functional
In short: (§3)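 Compounds in ethanol mixed 1:1 by volume with 200 µM DPPH stock (stock concentration). Shaken 30 min at room temperature, absorbance read at 517 nm. Percent scavenging taken against DPPH without compound, blank-corrected. Screening done at 100 µM final. […] Triplicate runs, vitamin C as positive control.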

[3] = biological target: T2, Tyrosinase (Mus musculus) (UniProt P11344); test: Inhibition of tyrosinase activity in alpha-MSH-stimulated mouse B16 cells at 100 uM using L-tyrosine as substrate; format: cell-based
T2 sequence (whole entry): T1 sequence (P11344 whole entry)
In short: as §1, with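 “substrate. Initial rate of dopachrome formation followed at 475 nm.” for “substrate.”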

[4] = tested on: Radical scavenging activity; test: Antioxidant activity assessed as DPPH free radical scavenging activity after 30 mins; format: functional; in short: as §3
B16 [5] = test: Inhibition of alpha-MSH-induced melanin synthesis in mouse B16 cells grown in a 5% CO2-95% air atmosphere after 3 days; format: functional, cell-based; conditions: B16, 72 h; in short: as §2

| Compound | IC50 (Tyrosinase) | inhibition at 10 µM (B16 [1]) | inhibition [2] | inhibition [3] | EC50 [4] | IC50 (B16 [5]) |
| --- | --- | --- | --- | --- | --- | --- |
| Oc1cc(O)cc(OCc2cccc(Cl)c2)c1 | 54.7 µM | 18% | 49% | 70.5% | 119 µM | – |
| Oc1ccc(OCc2ccc(Cl)c(Cl)c2)cc1 | – | 87% | 33.2% | 9.5% | – | 1870 nM |
| CC(=O)Oc1cc(O)cc(OCc2ccc(Cl)c(Cl)c2)c1 | – | – | 8% | – | – | – |
| COc1cc(COc2cc(O)cc(OC(C)=O)c2)cc(OC)c1 | – | – | 1.7% | – | – | – |
| OC[C@H]1O[C@@H](Oc2ccc(O)cc2)[C@H](O)[C@@H](O)[C@@H]1O [ARBUTIN] | – | – | – | – | – | 99000 nM |
| Oc1cc(OCc2ccc(Cl)c(Cl)c2)cc(OCc2ccc(Cl)c(Cl)c2)c1 | – | 4% | 17% | 0% | – | – |
| COc1cc(COc2cc(O)cc(OCc3cc(OC)cc(OC)c3)c2)cc(OC)c1 | – | 6% | 27.4% | 0% | – | – |
| Oc1cc(O)cc(OCc2ccc(F)cc2)c1 | 90 µM | 14% | 46.6% | 55.5% | 140 µM | – |
| O=C1O[C@H]([C@@H](O)CO)C(O)=C1O [ASCORBIC ACID] | – | – | 93.9% | – | 26.2 µM | – |
| Oc1cc(OCc2cccc(Cl)c2)cc(OCc2cccc(Cl)c2)c1 | – | 21% | 22.1% | 1.5% | – | – |
| COc1cc(COc2cc(O)cc(O)c2)cc(OC)c1 | – | 19% | 46.8% | 27.5% | 129 µM | – |
| Oc1cc(O)cc(OCc2ccc(Cl)c(Cl)c2)c1 | 66.4 µM | 15% | 37.3% | 66% | – | – |
| Oc1ccc(OCc2cccc(Cl)c2)cc1 | – | 78% | 54.7% | 1% | 76.8 µM | 1830 nM |
| Oc1cc(OCc2ccc(F)cc2)cc(OCc2ccc(F)cc2)c1 | – | 12% | 21.2% | 5.5% | – | – |
| Oc1cc(OCc2ccccc2Cl)cc(OCc2ccccc2Cl)c1 | – | 33% | 15.6% | 3.5% | – | – |
| Oc1cc(O)cc(OCc2ccccc2Cl)c1 | – | 11% | 42.8% | 45.5% | 165 µM | – |
| COc1cc(COc2ccc(O)cc2)cc(OC)c1 | – | > 100% | 54.1% | 0% | 76.3 µM | 1930 nM |
| Oc1ccc(OCc2ccccc2Cl)cc1 | – | 55% | 46.5% | 0% | 113 µM | – |
| Oc1ccc(OCc2ccc(F)cc2)cc1 | – | 42% | 48.2% | 1.5% | 102 µM | – |
